Compound activity from PubChem BioAssay.
Shown are actives, neighbours in structure and some others; about 1.8% of the full set was active somewhere.
TPT1 inh = C. albicans TPT1 enzyme inhibition; recombinant caTPT1, FP RNA substrate dephosphorylation; inhibition, % at 5 µM; hit rate 0.81% among 300,000; AID 1962;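 active means inhibition above the mean of all tested compounds plus 3 SD, set per screening campaign, cut at about 24% in these data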
HNF4A DNA FP = change in binding of human HNF4 alpha to DNA; P41235; HNF4a-FITC DNA binding, fluorescence polarization, 1 h; activity change, % at 10 µM; hit rate 0.3% among 360,000; in the data active means activity change above about 30%, passing the limit was not always enough
Rpn11 block = Rpn11 (human) deubiquitinase inhibition; AID 588493; O00487; calls only at 20 µM; hit rate 0.59% among 360,000; human 26S proteasome, Ub4-pepOG fluorescence polarization; 20S core pre-blocked with epoxomicin;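 active means inhibition at 20 µM, scaled to each plate's controls, above about 33%, limit read from the data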
CSN deneddyl inh = blocks human CSN-mediated cullin deneddylation; Q92905; Purified CSN, SCF-Nedd8-OG deneddylation, fluorescence polarization; inhibition, % at 12.5 µM; hit rate 0.38% among 360,000;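 active means pattern-corrected inhibition above about 35%, with an unprinted fluorescence ratio check between 0.5 and 1.5, limit read from the data, passing the limit was not always enough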
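Assay system: HEK293T-derived human Csn5 enzyme; quantity: 0.24 nM enzyme; medium: Tris/NaCl/DTT buffer, pH 7.5; also added: substrate SCFSkp2-Nedd8OG, 10 nM; doses: 12.5 µM compound; schedule: 90 min reaction at room temperature; signal: FP; read-out: % inhibition of substrate cleavage by Csn5; benchmarks: substrate-only high control, full reaction low control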
UBC9 SUMO inh = SUMOylation inhibition; P63279; HTRF SUMOylation assay, SAE1/SAE2 + UBC9, in vitro; inhibition, % at 35 µM; hit rate 0.36% among 290,000; in the data active means inhibition above about 50%, passing the limit was not always enough; inconclusive means no clear call, values can overlap the other calls
Target sequence (P63279 whole entry, looked up): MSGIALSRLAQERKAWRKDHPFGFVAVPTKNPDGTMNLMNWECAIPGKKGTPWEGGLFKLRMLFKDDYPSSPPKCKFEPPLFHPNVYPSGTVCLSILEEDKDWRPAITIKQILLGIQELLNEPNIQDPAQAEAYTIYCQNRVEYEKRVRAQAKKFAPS
SENP1 FRET inh = blocks the human SENP1 SUMO protease catalytic domain | Q9P0U3 | recombinant SENP1 catalytic domain, CyPet-SUMO1-YPet FRET cleavage | inhibition, % at 10 µM | hit rate 0.21% among 360,000 | AID 624204;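 active means inhibition at least 30% at 10 µM, raw YFP signal under a set limit, fluorescence ratio 0.5 to 1.5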
Target sequence (Q9P0U3 419-644 limits assumed): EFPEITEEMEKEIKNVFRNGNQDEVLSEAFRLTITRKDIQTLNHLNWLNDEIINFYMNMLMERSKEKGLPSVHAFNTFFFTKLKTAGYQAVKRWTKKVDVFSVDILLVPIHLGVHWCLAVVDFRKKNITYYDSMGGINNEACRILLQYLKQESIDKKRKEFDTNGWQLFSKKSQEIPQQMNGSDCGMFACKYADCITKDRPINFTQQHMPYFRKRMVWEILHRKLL
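system = hSENP1 catalytic domain, recombinant | reagent = SFCypet-SUMO1-SFYpet substrate at 25 nM | doses = one dose per compound, 10 µM, 0.5% DMSO | incubation = enzyme reaction for 50 min at room temperature, dark | measured by = FRET, CFP and YFP emission | controls = no-enzyme low, enzyme-DMSO high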
caTPT1 confirm = TPT1 (C. albicans) inhibition, confirmation | shares compounds with TPT1 inh | recombinant caTPT1, fluorescence polarization, RNase T1 coupled | inhibition, % at 5 µM | hit rate 74% among 2,400;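 active means inhibition above the primary screen limit, the mean inhibition of all tested compounds plus 3 SD, cut at about 25% in these data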
RNase T1 counter = counter-screen for TPT1 inhibitors: inhibitors of Aspergillus oryzae RNase T1 | RNase T1 cleavage, fluorescence polarization, 1536-well | inhibition, % at 5 µM | shares compounds with TPT1 inh | hit rate 83% among 2,400 | AID 2153;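 active means inhibition above the solvent-only control well mean plus 3 SD, limit set per screening run, cut at about 23% in these data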;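 further: inhibitors block cleavage so intact labeled substrate keeps polarization high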
Target sequence (P00651 whole entry, looked up): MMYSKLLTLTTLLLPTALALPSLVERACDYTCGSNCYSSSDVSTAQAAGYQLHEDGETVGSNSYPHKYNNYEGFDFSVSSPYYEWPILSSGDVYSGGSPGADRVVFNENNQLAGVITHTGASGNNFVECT
Rpn11 confirm = confirmation of human proteasome Rpn11 inhibitors; AID 602318; shares compounds with Rpn11 block; purified human 26S proteasome, Ub4-pepOG fluorescence polarization; proteasome pretreated with epoxomicin; inhibition, % at 20 µM; hit rate 29% among 1,900
MMP-2 inh = blocks human MMP-2, flagging nonselective RPN11 hits. inhibition, % at 20 µM. shares compounds with Rpn11 block. recombinant MMP-2, FRET peptide cleavage fluorescence. hit rate 4% among 1,900. AID 602330;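 further: human MMP-2 activated beforehand with APMA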
Thrombin FP = thrombin (bovine) inhibition counter-screen; shares compounds with Rpn11 block; inhibition, % at 20 µM; hit rate 13% among 1,900; bovine thrombin cleavage of Ub4-pepOG, fluorescence polarization;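 active means mean inhibition at least 40% at 20 µM, or signal 3 deviations below plate average, so some actives read negative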
A number is an active result; i = inactive; ? = inconclusive; nt = no result shown; + = active, no number. Unless noted, no stated cut-off is given here; in the data, active means inhibition above about 40%; inactive means the rest.

SMILES	TPT1 inh	HNF4A DNA FP	Rpn11 block	CSN deneddyl inh	UBC9 SUMO inh	SENP1 FRET inh	caTPT1 confirm	RNase T1 counter	others
COc1ccc(-c2csc(Nc3ccc(S(N)(=O)=O)cc3)n2)cc1	i	i	i	i	i	i	nt	nt
COc1ccc(F)cc1S(=O)(=O)N1CCC2(CC1)OCCN2S(=O)(=O)c1cccs1	i	i	i	i	nt	i	nt	nt
C=C(CN(C)C)C(=O)c1ccc(C)cc1C	nt	i	i	i	nt	i	nt	nt
CCOC1=C/C(=C/c2c(N)n3nc(S(=O)(=O)CC)sc3nc2=O)C=CC1=O	28.0	i	+	i	i	i	56.3	58.6	Rpn11 confirm=65.0;MMP-2 inh=i;Thrombin FP=46.2
C[C@]12CCC[C@H](O1)c1c(cc3c(c1O)C(=O)c1c(O)cc(O)cc1C3=O)O2	80.0	i	+	38.3	nt	31.1	89.3	99.2	Rpn11 confirm=47.3;MMP-2 inh=i;Thrombin FP=i
CCOc1ccc2nc(NC3=NC(c4ccc(OC)cc4)CC(=O)N3)nc(C)c2c1 (stereo not given)	25.6	i	+	i	i	i	i	24.7	Rpn11 confirm=44.3;MMP-2 inh=i;Thrombin FP=i
O=C(CSc1ccc(Cl)cc1)OCC(=O)N1CCN(c2ccccc2)CC1	nt	i	i	i	nt	i	nt	nt
N=C1/C(=C/c2ccc(-c3cccc(C(=O)O)c3)o2)C(=O)N=C2SC=C(c3ccccc3)N12	73.7	i	+	77.2	78.0	i	83.7	91.5	Rpn11 confirm=151.8;MMP-2 inh=i;Thrombin FP=50.7
Cc1cccc(C)c1NC(=S)NCCCN1CCCC1=O	i	i	i	i	i	i	nt	nt
CN(C)/C=C1\Oc2ccc3ccccc3c2C1=O	i	i	i	i	i	i	nt	nt
CN1CCN(C2OC(=O)c3ccccc32)CC1 (stereo not given)	i	i	i	i	i	i	nt	nt
COc1ccccc1NC(=O)CSc1nnc(CCNC(=O)c2ccc(C)cc2)n1C	i	i	i	i	i	i	nt	nt
CCN(CC)c1ccc(/C=C2/C(=O)c3ccc(C(=O)O)cc3C2=O)cc1	136.2	82.2	nt	i	i	i	121.5	113.9
Cn1nnnc1SCc1ccc(CSc2nnnn2C)cc1	55	i	i	i	i	i	i	i
COC(=O)c1ccc(N2NC(=O)/C(=C/c3cc(OC)c(O)c(OC)c3)C2=O)cc1	102.9	i	+	i	i	i	99.0	121.2	Rpn11 confirm=62.4;MMP-2 inh=i;Thrombin FP=i
c1ccc(CNc2nc(-c3cccnc3)nc3ccccc23)cc1	nt	i	i	i	i	i	nt	nt
CN1/C(=C/C2CC(=O)N(c3ccc([N+](=O)[O-])cc3)C2=O)C(C)(C)c2ccccc21 (stereo not given)	24.8	i	i	i	i	i	i	i
O=C1CCC(=O)N1c1ccc(-c2nc3ccccc3s2)cc1	51.5	i	i	i	i	i	i	i
Cc1cc(C(=O)CSc2nn(-c3ccccc3)c(=S)s2)c(C)n1Cc1ccco1	i	i	i	i	i	i	nt	nt
COc1ccc(/C=C2\CCC/C(=C\C=N\N(C)C)C2=O)cc1	36.8	i	nt	i	i	i	45.0	55.5
Cn1c(N)c(C(=O)COC(=O)C2=COCCO2)c(=O)n(C)c1=O	i	i	i	i	i	i	nt	nt
NS(=O)(=O)c1ccc(Nc2ccc([N+](=O)[O-])c3nonc23)cc1	38	i	+	i	i	i	48	62	Rpn11 confirm=45;MMP-2 inh=i;Thrombin FP=i
Oc1ccc(Nc2nc3ccccc3nc2Nc2ccc(O)cc2)cc1	52.1	44.1	+	i	i	i	49.1	66.7
COc1ccc(CNC(=O)CN(C(=O)c2csnn2)c2ccc3c(c2)OCCO3)cc1	i	i	i	i	i	i	nt	nt
CCc1cc(=O)oc2c3c(cc(OCC(=O)NCc4ccccn4)c12)OC(C)(C)CC3	i	i	i	i	i	i	nt	nt
SMILES	TPT1 inh	HNF4A DNA FP	Rpn11 block	CSN deneddyl inh	UBC9 SUMO inh	SENP1 FRET inh	caTPT1 confirm	RNase T1 counter	others
O=C(NCc1ccc(Cl)cc1)NCC(F)(F)F	i	i	i	i	i	i	nt	nt
c1ccc2sc(NN=C3CCCCCC3)nc2c1	i	i	i	i	i	i	nt	nt
CCOC(=O)c1c(-c2ccc(OC)cc2)csc1/N=C/C1C(=O)CCCC1=O	171.7	i	i	i	i	i	25.1	35.8
O=C(N/N=C/c1cc(Br)ccc1O)C(c1ccncc1)N1CCOCC1 (stereo not given)	i	i	i	i	i	i	nt	nt
NC(=O)c1ccc(NC(=O)COC(=O)/C=C/c2cn(-c3ccccc3)nc2-c2cccnc2)cc1	46.8	i	+	i	i	i	51.6	65.7	Rpn11 confirm=i;MMP-2 inh=i;Thrombin FP=i
O=C1c2ccccc2C(=O)c2c(NCc3cccnc3)cccc21	i	i	i	i	i	i	nt	nt
CCCc1cc(C(=O)Cc2ccc(C(=O)OCC)o2)c(O)cc1O	24	i	i	i	i	i	i	30
Cc1ccccc1N=C1NC(=O)/C(=C/c2cccn2C)S1	38	i	+	i	i	i	28	39	Rpn11 confirm=i;MMP-2 inh=i;Thrombin FP=44
Cc1cc(N=Nc2ccccc2C(=O)O)c(C)c(C)c1O	41	32	+	i	i	33	42	60	Rpn11 confirm=69;MMP-2 inh=i;Thrombin FP=48
N#C/C(=C\c1c(N2CCCCCC2)nc2ccccn2c1=O)C(=O)NCc1ccco1	i	i	i	i	i	i	nt	nt
Oc1ccc(/C=N/Nc2ccnc3cc(Cl)ccc23)c(O)c1O	32.9	i	+	i	i	i	i	i	Rpn11 confirm=i;MMP-2 inh=i;Thrombin FP=i
COc1ccc(NC(=O)CSc2ccc3c4c(cccc24)C(=O)c2ccccc2-3)cc1	26	i	i	i	i	i	28	41
Cc1cc(O)c(C(C)C)cc1N=Nc1ccccc1C(=O)O	26	i	+	i	i	i	31	48	Rpn11 confirm=i;MMP-2 inh=i;Thrombin FP=i
CCCCCCN1C=CC=C/C1=C/C=C(C#N)C#N	62.1	i	+	i	i	i	80.2	88.5	Rpn11 confirm=i;MMP-2 inh=i;Thrombin FP=52.1
Cc1[nH]n(-c2ccccc2)c(=O)c1C(C[N+](=O)[O-])c1ccccc1Cl (stereo not given)	i	i	i	i	i	i	nt	nt
CS(=O)(=O)Nc1ccc(-c2ccc(/C=C3\SC(N)=NC3=O)o2)cc1	44.4	42.4	i	i	i	i	54.2	68.1
